Measured values of several laboratories.
Lines come from different studies, so protocols differ.
Target: Serine/threonine-protein kinase 10 (STK10, Homo sapiens, UniProt O94804)

CN(C)c1nccc(-c2cnn3ncccc23)n1  remaining binding (binding; 1 µM): 100%
CS(=O)(=O)c1cc(C2(NC(=O)c3cncc4c3cnn4-c3ccc(F)cc3)CC2)ccn1  remaining binding (cell-free assay; competition with immobilised ligand; 1 µM): 99%
CCN1CCN(Cc2ccc(C(=O)Nc3ccc(C)c(Oc4ccc5c(c4)CC(=O)N5)c3)cc2C(F)(F)F)CC1  remaining binding (binding; competition with immobilised ligand; 1 µM): 3.2%
COc1ncc2cc3ccccc3nc2c1C#N  remaining binding (cell-free assay; competition with immobilised ligand; 5 µM): 100%
c1cnn2ncc(-c3ccnc(N4CCC45COC5)n3)c2c1  remaining binding (binding; 1 µM): 91%
CS(=O)(=O)NCC[C@H](NC(=O)c1cncc2c1cnn2-c1ccc(F)cc1)c1ccnc(S(C)(=O)=O)c1  remaining binding (cell-free assay; competition with immobilised ligand; 1 µM): 100%
N[C@@H]1CCN(c2nccc(-c3cnn4ncccc34)n2)C1  remaining binding (binding; 1 µM): 100%
Cc1c(NC(=O)c2cc(C(N)=O)nc3cc(F)ccc23)c(C(F)(F)F)nn1Cc1ccc(C(C)(C)C)cc1  remaining binding (cell-free assay; competition with immobilised ligand; 1 µM): 88%
C[C@@H]1CCN(c2nccc(-c3cnn4ncccc34)n2)C1  remaining binding (binding; 1 µM): 98%
O=C(NCC1CCOCC1)c1n[nH]cc1NC(=O)c1c(F)cccc1F  remaining binding (binding; competition with immobilised ligand; 1 µM): 100%
Cc1cnc(Nc2ccc(C(=O)N3CCC(N4CCCC4)CC3)cc2)nc1-c1cc2ccccc2s1  remaining binding (binding; competition with immobilised ligand; 1 µM): 14%
CC1CCCN1c1nccc(-c2cnn3ncccc23)n1 (centres unmarked)  remaining binding (binding; 1 µM): 96%
C[C@@H]1CN(c2cc(-c3nn(C)c4ccc(OC5(C)CC5)cc34)ncn2)C[C@H](C)O1  remaining binding (cell-free assay; competition with immobilised ligand; 1 µM): 91%
c1cncc(-c2cccc(Nc3nccc(NC4CCCCC4)n3)c2)c1  remaining binding (binding; competition with immobilised ligand; 10 µM): 38%
CNC(=O)[C@@H]1CC[C@@H](n2c(-c3ccc4cnccc4c3)nc3ccc(C(=O)NCc4cccc(C(N)=O)c4)cc32)C1  remaining binding (binding; competition with immobilised ligand; 1 µM): 83%
O=C(NCCCN1CCOCC1)c1ccc(Nc2ncc(Cl)c(-c3ccc(Cl)s3)n2)cc1  remaining binding (binding; competition with immobilised ligand; 1 µM): 57%
CC(=O)N1CCC(c2ccc(C(=O)NC3=NCCN3)cc2C(F)(F)F)CC1  remaining binding (cell-free assay; competition with immobilised ligand; 1 µM): 100%
COc1ccnn2ncc(-c3ccnc(N(C)C)n3)c12  remaining binding (binding; 1 µM): 95%
CN(C(=O)c1ccccc1)c1cc(N(C)c2ccc3c(c2)CCc2ccc(C(=O)NCCN4CCOCC4)cc2C3=O)ccc1F  remaining binding (cell-free assay; competition with immobilised ligand; 1 µM): 100%
O=C(c1ccc(Nc2ncc(Cl)c(-c3cc4ccccc4s3)n2)cc1)N1CCC(N2CCCC2)CC1  remaining binding (binding; competition with immobilised ligand; 1 µM): 43%
